Assay results reported in ChEMBL document CHEMBL1154154, “Synthesis and pharmacological evaluation of 1,3,4-oxadiazole bearing bis(heterocycle) derivatives as anti-inflammatory and analgesic agents” (Eur J Med Chem, 2009).

How the values were obtained:
Mus musculus = assay: Analgesic activity in albino mouse assessed as reduction in acetic acid-induced writhing response at 100 mg/kg, po administered 1 hr prior to acetic acid challenge relative to control; type: functional; parameters: scale not given: the % may be the effect or the level left
In short: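 Six mice per group got compound po at 100 mg/kg, 1 h before ip 0.6% acetic acid (10 mL/kg). Total writhes were counted over an observation window starting 5 min after the acetic acid injection. Aspirin at 100 mg/kg po was the positive control.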

Rattus norvegicus = assay: Antiinflammatory activity in albino rat assessed as inhibition of carrageenan-induced paw edema at 100 mg/kg, po administered 1 hr prior to carrageenen challenge measured after 3 hrs relative to control; type: functional
In short: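 Four rats per group got 100 mg/kg po, 1 h before subplantar injection of 1% Type IV lambda carrageenan suspension into the right hind paw. Vehicle controls got 0.5% sodium carboxymethyl cellulose (10 mL/kg) and the positive control got ibuprofen 100 mg/kg. Paw volume was read by plethysmograph water displacement immediately and at 3 h. Edema was compared statistically with vehicle controls as percent inhibition.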

CC(=O)Oc1ccccc1C(=O)O [ASPIRIN]
Activity (Mus musculus): 57.3%

CC(C)Cc1ccc(C(C)C(=O)O)cc1 (configuration not stated) [IBUPROFEN]
inhibition in vivo at 100 mg/kg (Rattus norvegicus): 70.7%
